Data from PubChem BioAssay AID504383 (The Scripps Research Institute Molecular Screening Center, 2011).
The whole screen tested about 2,500 compounds, of which about 1,200 (48%) were called active. So high a share suggests a set chosen from earlier hits. This is one part of the list. A number with no mark means an inactive call.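 The calls were made as follows: active = mean activation above the low control average plus 3 SD, as set in the primary screen (cut at about 12% in these data); inactive = the rest.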

These compounds were tested against Troponin I, cardiac muscle (Homo sapiens) + Troponin T, cardiac muscle (Homo sapiens) + Troponin C, slow skeletal and cardiac muscles (Homo sapiens) (UniProt P19429+P45379+P63316) (assay: cardiac RTF calcium sensitivity activators, confirmation, biochemical, IANBD-TnC fluorescence, triplicate (AID 504383;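 also: 0% = DMSO at 0.472 mM calcium and 100% = DMSO at 2.9 mM calcium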)). Conditions: IANBD-labeled cardiac RTF, Ca2+ sensitivity fluorescence; at 7.2 µM; hits give high values; scaled from EC20 to saturating calcium; tested at EC20 calcium, 0.472 mM.
Procedure, shortened: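 Assay system: labelled regulated thin filament protein complex; schedule: 15 min compound incubation with filaments at 25 °C; benchmarks: low control EC20 calcium, high control EC100 calcium; reagent: Ca2+ 0.472 mM, EC20 level; doses: one dose, 7.2 µM nominal; evaluation: fluorescence gain scaled between EC20 and EC100 calcium controls; signal: filament fluorescence intensity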

Row | SMILES | activation
1 | Cc1cc(C(=O)NNC(=S)NCc2ccccc2)cs1 | 7.2%
2 | CCc1ccccc1NC(=S)NCc1cccn1C | 9.11%
3 | Cc1ccccc1NC(=O)c1nnn(-c2ccc3c(c2)OCCO3)c1N | 5.33%
4 | Cc1cccn2c(=O)c(/C=C3\SC(=S)N(CC(C)C)C3=O)c(NCCCOC(C)C)nc12 | 111% (active)
5 | COc1ccc(/C=C2\Oc3cc(OCC(N)=O)ccc3C2=O)cc1OC | 6.98%
6 | COc1ccc(C2CC(c3ccncc3)=NN2c2ccc(S(N)(=O)=O)cc2)cc1 (stereo not drawn) | 13.1% (active)
7 | COC(=O)c1[nH]c2ccc(C)cc2c1NC(=O)C(C)N1CCN(C2CCCCC2)CC1 (stereo not drawn) | 10.5%
8 | CCOc1ccc(C(C(=O)NC2CCCCC2)N(C(=O)Cc2cccs2)c2ccc(-n3cnnn3)c(OC)c2)cc1 (stereo not drawn) | 3.97%
9 | COc1cccc(/C=N/Nc2nnc(C)n2N)c1O | 5.74%
10 | COc1ccccc1NC(=O)COC(=O)c1cnc(C)cn1 | 101% (active)
11 | Cc1ccc(S(=O)(=O)N2CCOCC2)cc1C(=O)N1C(=O)c2cccc(N)c2C1=O | 8.84%
12 | COc1ccc(C2(CNC(C)=O)CCCC2)cc1OC | 3.15%
13 | N#Cc1c(NC(=O)C2CC=CCC2C(=O)O)sc2c1CCCCCC2 (stereo not drawn) | 6.81%
14 | CC(=O)c1cccc(Nc2cc(C)nc3ccc(C)cc23)c1 | 25.6% (active)
15 | CC(C)(C)NC(=O)CSc1nnc(-c2ccccn2)n1-c1ccccc1 | 6.6%
16 | Cc1nc(-c2ccc(C#N)cc2)cs1 | 8.7%
17 | CCNC(=O)COc1ccc(-c2ccccc2)cc1 | 4.33%
18 | Oc1ccc2ccc3cccc[n+]3c2c1 | 68.4% (active)
19 | CCOC(=O)N1CCC(Nc2cccc(SC)c2)CC1 | 246% (active)
20 | CN1C(=CC=C2C=C(I)C(=O)C(I)=C2)C(C)(C)c2ccccc21 | 4.78%
21 | Cc1ccc(S(=O)(=O)NC(C)(C)CN2CCC(Cc3ccccc3)CC2)cc1 | 21.5% (active)
22 | COc1ccccc1NC(=O)CC(=O)CSc1nnc(-c2ccc(C)cc2)n1-c1ccccc1 | 3.38%
23 | OCCN1CCN(CC(O)COc2ccc(C34CC5CC(CC(C5)C3)C4)cc2)CC1 (stereo not drawn) | 90.4% (active)
24 | CC(C)NC(=O)C1CCCN(c2nnc(-n3cccc3)s2)C1 (stereo not drawn) | 1270% (active)

Row | SMILES | activation
25 | C=CCNc1oc(COc2ccc(C)cc2)nc1C#N | 25.2% (active)
26 | O=C1N(c2cccc(Cl)c2)C(c2ccccc2)N2CCCN12 (stereo not drawn) | 6.5%
27 | C#CCSc1nc2[nH]ncc2c(=O)[nH]1 | 5.4%
28 | O=C(O)c1cc(Cl)ccc1-c1ccc(/C=C/c2cc(C(F)(F)F)[nH]c(=O)n2)o1 | 56.3% (active)
29 | Cc1cc(Cl)ccc1OCC(=O)Nc1nc(-c2cccs2)cs1 | -1.8%
30 | Cc1cc[n+](-c2[nH]c(=O)sc2/C=N/N=C(\[O-])c2ccccc2)cc1C | 22.1% (active)
31 | S=C(Nc1ccc(Cl)cc1)N(CCCN1CCOCC1)Cc1ccco1 | 11.2%
32 | CN1CC=C2C(C#N)=C(N)C(C#N)(C#N)C(c3ccsc3)C2C1 (stereo not drawn) | 7.36%
33 | Cc1ccc(N2C(=O)c3cccc4c(N)ccc(c34)C2=O)c2cccnc12 | 9.53%
34 | O=C1/C(=C/C=C/c2ccccc2)Oc2c1ccc(O)c2CN1CCN(CCO)CC1 | 126% (active)
35 | O=C(Nc1ccc(Br)cc1)c1ccc(Br)c(S(=O)(=O)Nc2cccnc2)c1 | 22.2% (active)
36 | CN1C(=O)/C(=C/C=C2\SCCN2C)OC1=S | 31.5% (active)
37 | COCCn1c(=O)c2ccccc2c2ccccc2c1=O | 89% (active)
38 | Cc1ccc(NC(=O)COc2ccc(/C=N/NC(=O)CSCc3ccccc3)cc2)cc1 | 58.9% (active)
39 | COc1ccc(OC)c(C2C3CN(C(C)C)CC=C3C(C#N)=C(N)C2(C#N)C#N)c1 (stereo not drawn) | 17.8% (active)
40 | COc1cccc(C2C(C#N)=C(N)Oc3cc(C)oc(=O)c32)c1OC (stereo not drawn) | 23% (active)
41 | CC(=O)N(c1ccccc1)C1SC(=O)N(c2ccccc2)C1=O (stereo not drawn) | 9.18%
42 | Cc1noc(C)c1NC(=O)N(C)C[C@H]1Oc2c(NS(=O)(=O)c3cccs3)cccc2C(=O)N([C@H](C)CO)C[C@@H]1C | 4.83%
43 | CC1(C)CC(=O)C2=C(C1)OC(N)=C(C#N)C21CCN(Cc2ccccc2)CC1 | 12.4% (active)
44 | CC1CN(CCCCOc2ccc3ccccc3c2)CC(C)O1 (stereo not drawn) | 7.54%
45 | O=C(Nc1cccc(Cl)c1)c1cc(S(=O)(=O)NCCc2ccc(Cl)cc2)ccc1F | 13.9% (active)
46 | O=C1NC(=NCc2ccccc2)S/C1=C\c1ccccc1 | 50.1% (active)
47 | Cc1ccc(N/C=C2/Sc3ccccc3NC2=O)cc1 | 9.19%
48 | Cc1cc(=O)c2c([nH]1)c(C)cc1[nH]c(C)c(C)c12 | 9.89%

Row | SMILES | activation
49 | Nc1c(C(=O)Nc2nccs2)sc2nc(-c3cccs3)cc(C(F)(F)F)c12 | 10.7%
50 | O=C(O)c1ccccc1CSc1nnnn1-c1ccccc1 | 51.1% (active)
51 | COC(=O)c1sccc1NC(=O)CSCC(=O)O | 0.67%
52 | Nc1nc2ccccc2n1CCOc1ccc(Br)cc1 | 12.1% (active)
53 | CCOC(=O)c1cccc(NC(=O)CSc2nc(N)cc(N)n2)c1 | 2.77%
54 | Cn1c(=O)cc(SCC(=O)NCC2COc3ccccc3O2)c2ccccc21 (stereo not drawn) | 7.4%
55 | CCOP(=O)(OCC)/C(=N/OC(=O)c1ccc(OC)cc1)C(N)=O | 11.7% (active)
56 | COc1cc(/C=C/c2sc3ccccc3[n+]2CCCS(=O)(=O)[O-])ccc1O | 7.82%
57 | C[C@H](CO)N1C[C@H](C)[C@@H](CN(C)C(=O)Nc2ccccc2)Oc2ccc(NC(=O)Nc3ccc4c(c3)OCO4)cc2C1=O | 9.67%
58 | O=C(c1ccc(=O)[nH]c1)N(Cc1ccco1)C1(C(=O)NC2CCCCC2)CCCCC1 | 8.99%
59 | COc1ccc2[nH]c3c(c2c1)CCN1C(=O)C(CC(=O)NCCCn2ccnc2)C[C@H](C(=O)N2CCCCC2)[C@@]31C (stereo partly drawn) | 6.39%
60 | CN1CCS/C1=C/C=C1/SC(=S)N(Cc2ccccc2)C1=O | 2.39%
61 | O=C1CCC[C@@H]2Cc3nc4ccc(O)cc4cc3[C@@H]3CCN1[C@H]23 | 3.13%
62 | COc1cc(/C=C(\C#N)C(=O)c2c[nH]c3ccccc23)cc(OC)c1O | 5.75%
63 | CN1CC=C2C(C#N)=C(N)C(C#N)(C#N)[C@H](c3cccs3)[C@H]2C1 | 13.3% (active)
64 | Nc1c(S(=O)(=O)c2ccccc2)c2nc3ccccc3nc2n1Cc1ccco1 | 79.2% (active)
65 | COC(=O)C1=C(CSc2nc3c(cc2C#N)CN(C)CC3)OC(N)=C(C#N)C1c1ccccc1F (stereo not drawn) | 10.6%
66 | Cc1cc(=O)oc(C)c1C(=O)Nc1ccc2ncccc2c1 | 6.03%
67 | Cc1ccc(S(=O)(=O)c2cccc(S(=O)(=O)N3CCOCC3)c2)cc1S(=O)(=O)N1CCOCC1 | 20.6% (active)
68 | CC1(C)CC(=O)C(CC2CCCCC2=O)C(=O)C1 (stereo not drawn) | 15.2% (active)
69 | COc1ccc(-n2c(C)cc(/C=C3\SC(=S)N(Cc4ccco4)C3=O)c2C)cc1 | 239% (active)
70 | CNc1ccccc1C(C)(C)c1cc(C)[nH]n1 | 28.3% (active)
71 | CCOc1cc(C2C(C#N)=C(N)OC(C)=C2C(C)=O)cc(Br)c1O (stereo not drawn) | 213% (active)
72 | CCC(=O)Nc1nc2c(c(=O)[nH]1)CCCC2 | 4.12%

Row | SMILES | activation
73 | O=C(CSC1=NS(=O)(=O)c2ccccc2N1)N1CCCCC1 | 68.3% (active)
74 | Cc1ccc(C2C(C(=O)c3cccs3)=C(O)C(=O)N2c2nnc(C)s2)cc1 (stereo not drawn) | 52.5% (active)
75 | CC(C)c1ccc(N2C(=O)/C(=C/N(C)C)SC2=S)cc1 | 57.7% (active)
76 | Cn1cc(C2=C(c3ccc(Cl)cc3Cl)C(=O)NC2=O)c2ccccc21 | 32.9% (active)
77 | CCCC(CCC(=O)Nc1ccc(S(N)(=O)=O)cc1)C(=O)O (stereo not drawn) | 8.1%
78 | COc1ccc(CNC(=O)c2cc3c(s2)CS(=O)C3)cc1 (stereo not drawn) | 6.8%
79 | O=C(COc1ccc(Cl)cc1[N+](=O)[O-])N1CCCCC1 | 48.7% (active)
80 | O=C(COC(=O)c1cc(-c2cccc3ccccc23)nc2ccccc12)NC1CCS(=O)(=O)C1 (stereo not drawn) | 13.5% (active)
81 | Cc1cc(/C=N/NC(N)=S)c(O)c(/C=N/NC(N)=S)c1 | 480% (active)
82 | CN(C)c1ccc(/C=C(/C(=O)c2ccc(Cl)cc2Cl)n2cncn2)cc1 | 4.11%
83 | CN(C)c1ccc(/C=C2\Oc3ccc(C#Cc4cccc(N)c4)cc3C2=O)cc1 | 4.36%
84 | COc1ccc(/C=C2\Oc3cc(OCC(=O)N4CCC[C@H]4C(=O)O)ccc3C2=O)c(OC)c1 | 17.4% (active)
85 | O=C(O)c1ccccc1-c1ccc(/C=C/c2cc(C(F)(F)F)[nH]c(=O)n2)o1 | 8.85%
86 | CCOCCc1nnc(NC(=O)COC)s1 | 3.67%
87 | Cc1ccc2nc(/C(C#N)=C\c3ccc(N4CCOCC4)o3)[nH]c2c1 | 44.2% (active)
88 | O=C(CCCN1C(=O)c2ccccc2C1=O)Nc1ccc(S(=O)(=O)N2CCCCC2)cc1 | 4.61%
89 | CN(C)c1ccc(/C=C/C(=O)c2ccc(O)cc2)cc1 | 1.84%
90 | CC1(C)CCN2CCC(C)(C)c3c(O)ccc1c32 | 42.4% (active)
91 | CCN1C(=O)[C@@H]2Cc3c([nH]c4ccccc34)C(c3ccc(OC)cc3)N2C1=S (stereo partly drawn) | 6.48%
92 | COc1ccc(OC)c(/C=C2/Sc3ccccc3C2=O)c1 | 5.85%
93 | CSCC(O)Cn1ncc2ccccc2c1=O (stereo not drawn) | 5.97%
